Values after ≈ are worked out from the molar mass of the structure shown. Where only a bound is given, the exact number is not on record here.

From ChEMBL document CHEMBL1135624, “Parallel synthesis of potent, pyrazole-based inhibitors of Helicobacter pylori dihydroorotate dehydrogenase” (J Med Chem, 2002) come the findings set out here.

Assay [1] has as its system Helicobacter pylori. The assay is described as follows: Minimum Inhibitory concentration against Helicobacter pylori. Format: functional. Summed up:
(§1)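 Whole-cell antimicrobial MIC against a reference American Type Culture Collection *H. pylori* strain, reported in μg/mL.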

For assay [2], the target named is Dihydroorotate dehydrogenase (quinone), mitochondrial (Homo sapiens, UniProt Q02127). The experiment in a line: Inhibition of human dihydroorotate dehydrogenase (DHODase).
Chain of Dihydroorotate dehydrogenase (quinone), mitochondrial (Q02127 whole entry): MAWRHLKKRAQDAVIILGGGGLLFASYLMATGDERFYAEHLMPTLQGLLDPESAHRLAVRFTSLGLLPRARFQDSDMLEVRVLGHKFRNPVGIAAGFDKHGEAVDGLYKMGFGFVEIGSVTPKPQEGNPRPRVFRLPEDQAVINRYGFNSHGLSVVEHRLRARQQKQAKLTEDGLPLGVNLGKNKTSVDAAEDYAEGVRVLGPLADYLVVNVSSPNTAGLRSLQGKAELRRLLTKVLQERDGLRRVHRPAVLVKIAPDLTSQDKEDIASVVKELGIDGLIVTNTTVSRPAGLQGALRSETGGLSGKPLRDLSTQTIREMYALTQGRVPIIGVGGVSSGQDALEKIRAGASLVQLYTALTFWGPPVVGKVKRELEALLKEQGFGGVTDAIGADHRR
The test system of assay [3] is Helicobacter pylori. The assay is described as follows: Minimum inhibitory concentration measured against compound 1 resistant Helicobacter pylori isolate. Format: functional. In short, it runs like this: (§2)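 Spontaneously resistant H. pylori mutants were isolated by plating cells on the selecting pyrazole, with the same method for each of the two selecting agents. Each resistant isolate was then tested for MIC against the pyrazole not used to select it, as a cross-resistance check.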

In assay [4] the test system is Helicobacter pylori. The assay is described as follows: Minimum inhibitory concentration measured against compound 13 resistant Helicobacter pylori isolate. Format: functional. In short, it runs like this: as §2
A short description of assay [5]: Minimum inhibitory concentration measured against wild type. Format: functional. The conditions noted are these: Helicobacter pylori. In short, it runs like this: as §1

Compound `CC(C)CNC(=O)c1cc(C(=O)NCc2ccccc2)nn1-c1ccc(Cl)cc1` came in with a minimal inhibitory concentration (MIC) in the assay with Helicobacter pylori [1] above 64 µg/mL. Also, the inhibitory constant (Ki) in assay [2] was above 50 µM.

`COc1ccc(-n2nc(C(=O)Nc3ccc(C(=O)N4CCCC4)cc3)cc2C(=O)NCc2ccccc2)cc1` came in with an MIC with Helicobacter pylori [1] above 32 µg/mL.

In the case of `O=C(NCc1cccnc1)c1cc(C(=O)Nc2ccc(N3CCCCC3)cc2)n(-c2ccc(Cl)cc2)n1`, in the assay with Helicobacter pylori [1], inhibition of growth (MIC) required 2 µg/mL (≈ 3.88 µM). Moreover, the inhibition constant Ki in assay [2] was above 50 µM.

On to `COc1ccc(-n2nc(C(=O)NCC(C)C)cc2C(=O)Nc2ccc(C(=O)N3CCCC3)cc2)cc1`, for which it took 64 µg/mL (≈ 131 µM) to inhibit growth against Helicobacter pylori [1] (MIC). This compound came in with a Ki in assay [2] above 50 µM.

In the case of `COc1ccc(-n2nc(C(=O)NCc3cccnc3)cc2C(=O)Nc2ccccc2)cc1`, the minimal inhibitory concentration (MIC) against Helicobacter pylori [1] amounted to 0.5 µg/mL (≈ 1.17 µM); against Helicobacter pylori [3] it was 32 µg/mL (≈ 74.9 µM); against Helicobacter pylori [4], 24 µg/mL (≈ 56.1 µM); in assay [5], 0.5 µg/mL (≈ 1.17 µM). This compound displayed an inhibition constant (Ki) in assay [2] above 50 µM.

As for `O=C(NCc1ccccc1)c1cc(C(=O)Nc2ccccc2)n(-c2ccc(Cl)cc2)n1`, 0.125 µg/mL (≈ 0.29 µM) was the least that counted as inhibitory with Helicobacter pylori [1] (MIC). The same compound had an inhibition constant (Ki) in assay [2] of 50 µM.

In turn, `Cc1ccc(CNC(=O)c2cc(C(=O)Nc3ccccc3)n(-c3ccc(Cl)cc3)n2)cc1` returned an MIC in the assay on Helicobacter pylori [1] of 32 µg/mL (≈ 71.9 µM). Besides, the inhibition constant (Ki) in assay [2] was above 50 µM.

As to `COc1ccc(-n2nc(C(=O)NC(c3ccccc3)c3ccccc3)cc2C(=O)NCc2ccccc2)cc1`, the minimum inhibitory concentration (MIC) against Helicobacter pylori [1] was above 32 µg/mL. Also, the inhibitory constant (Ki) in assay [2] was above 50 µM.

In the assay on Helicobacter pylori [1], `O=C(NCc1cccnc1)c1cc(C(=O)Nc2ccccc2)n(-c2ccc(Cl)cc2)n1` had a minimal inhibitory concentration (MIC) of 0.25 µg/mL (≈ 0.579 µM). The compound also yielded a Ki in assay [2] above 50 µM.

`NC(=O)c1ccc(NC(=O)c2cc(C(=O)NCc3ccccc3)nn2-c2ccc(Cl)cc2)cc1` showed an MIC in the assay on Helicobacter pylori [1] of 8 µg/mL (≈ 16.9 µM). Further, in assay [2], the inhibition constant (Ki) was above 50 µM.

`COc1ccc(-n2nc(C(=O)NCc3ccccc3)cc2C(=O)Nc2ccc(C(=O)N3CCCC3)cc2)cc1`: the minimal inhibitory concentration (MIC) against Helicobacter pylori [1] is 3 µg/mL (≈ 5.73 µM); in the assay on Helicobacter pylori [3], above 64 µg/mL; with Helicobacter pylori [4], above 64 µg/mL; in assay [5], 3 µg/mL (≈ 5.73 µM). The same compound had a Ki in assay [2] above 50 µM.

On to `COc1ccc(-n2nc(C(=O)NCC3CCCO3)cc2C(=O)Nc2ccc(C(=O)N3CCCC3)cc2)cc1` (centres undefined), for which the minimal inhibitory concentration (MIC) against Helicobacter pylori [1] is above 32 µg/mL. The compound further yielded an inhibitory constant (Ki) in assay [2] above 50 µM.

By MIC is commonly meant the smallest concentration in the dilution series that meets the test's criterion for growth inhibition. Low values mean a more susceptible organism, high ones a less susceptible organism. In general, Ki refers to the equilibrium dissociation constant of an inhibitor or competing ligand from its target. A higher Ki goes with weaker binding.
